Screens: PubChem BioAssay, SRMLSC
This excerpt belongs to a sample that is enriched for hits.
PTEN del growth: growth suppression of PTEN-null HCT116, primary screen, cell-based, CellTiter-Glo; HCT116 PTEN-null viability, 60 h; stronger effect = lower value; viability, % at 10 µM; actives 1.2% (n = 140,000); AID 827, 2007;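 active means viability at or below a set limit, 4 SD under the median of all tested compounds, cut at about 3.7% in these data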;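 further: PTEN knockout HCT116 line with beta catenin targeted HCT116 as companion control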
Fibroblast inh: antiproliferative effect on LL 47 fibroblasts – human, LL 47 cells, CellTiter-Glo luminescence, primary screen | LL 47 human lung fibroblast viability, ATP luminescence; stronger effect = lower value | actives 1.1% (n = 85,000) | AID 719, 2007 | viability, % at 10 µM;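 active means viability at or below 50% in the single dose screen; inactive means viability above 50%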;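 further: compound exposure lasted 72 h before the ATP readout; 100% = median luminescence of untreated cell-only wells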
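material = human LL 47 lung fibroblast cells | dosing = compounds added from tenfold dosing solution, 0.1% DMSO final | timing = overnight cell rest, 72 h compound treatment at 37 °C | measured by = CellTiter-Glo luminescence measuring cellular ATP | evaluation = % viability versus median cells-only luminescence | control set = cell-only wells, no compound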
H69AR growth 86K: proliferation blockers of H69AR lung cancer cells, primary screen, cell-based, human, 86K library | H69AR lung tumor viability, ATP luminescence, 72 h; stronger effect = lower value | viability, % at 10 µM | actives 6% (n = 85,000);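 active means viability at or below 40%; inactive means viability above 40%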;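 further: multidrug resistant small cell line overexpressing MRP-1 efflux transporter; 100% = mean luminescence of untreated control wells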
bCat KO growth: primary screen for growth suppressors in beta-catenin knockout HCT116 cells (colon tumor, human). HCT116 beta-catenin knockout viability, CellTiter-Glo, 60 h; stronger effect = lower value. viability, % at 10 µM. actives 1.5% (n = 140,000). AID 818, 2007;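 active means viability at or under a set limit, the compound median less 4 SD, cut at about 6% in these data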;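 further: 0% = Hyamine 1622 control at 20 µM and 100% = untreated cell control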
HUVEC inhibit: inhibitors of HUVEC proliferation, primary screen, cell-based, 384-well. actives 1.1% (n = 86,000). viability, % at 10 µM (by protocol). AID 648, 2007. CellTiter-Glo luminescence, 72 h; stronger effect = lower value;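 active means viability at or below 30%; inactive means viability above 30%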;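 further: 100% = median luminescence of DMSO-only cell control wells on each plate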
Starred values were filed as active, the others as inactive; x = not tested or not shown.

SMILES	PTEN del growth	Fibroblast inh	H69AR growth 86K	bCat KO growth	HUVEC inhibit
O=Cc1c(N2CCCCCC2)nc2ccccn2c1=O	91.2	93.6	101.9	90.9	93.3
O=C(CCl)Nc1cc(-c2ccccc2)nn1-c1ccccc1	2.5*	6.8*	1.2*	3.6*	14.5*
O=C(c1ccco1)N1CCN(c2ncnc3c2[nH]c2ccc(Br)cc23)CC1	50.6	81.2	38.2*	49.1	66.6
N#CC1=C(N)Oc2cc(N)ccc2C1C1CC=CCC1 (stereo not drawn)	21.5	95.8	29.1*	22.4	61.5
c1ccc(-c2noc(-c3cccc4ccccc34)n2)nc1	77.0	89.2	37.9*	73.3	81.8
Cc1nc2ccccc2n1/N=C/c1ccc([N+](=O)[O-])s1	1.7*	x	x	1.5*	x
CCc1ccc(N2CC(C(=O)Nc3ccc(C)c(S(=O)(=O)N4CCOCC4)c3)CC2=O)cc1 (stereo not drawn)	75.8	x	x	65.8	x
O=C(O)CSc1nnc(-c2ccccc2O)n1Cc1ccccc1	91.9	100.6	90.3	85.6	103.5
COC(=O)c1ccc(CSc2nnc(NC(=O)c3cc4c(s3)CCCC4)s2)cc1	50.7	106.4	7.6*	44.0	78.2
CCOC(=O)c1c(C)[nH]c(C)c1C(=O)COC(=O)c1ccccc1O	71.1	x	x	81.7	x
O=C(/C=C/c1ccc(Br)cc1)c1ccc(NC(=O)c2ccco2)cc1	2.1*	x	x	1.8*	x
O=C(Oc1ccc(NC2=C(Cl)C(=O)c3ccccc3C2=O)cc1)c1ccc([N+](=O)[O-])cc1	1.1*	x	x	0.9*	x
C1CCN=C(Nc2nn[nH]n2)CC1	101.9	104.1	107.6	95.7	103.8
CCCc1cc(=O)[nH]c(SCC)n1	105.2	96.7	x	89.4	89.8
O=C(c1ccco1)N1CCN(C(c2ccc(F)cc2)c2nnnn2Cc2cccs2)CC1 (stereo not drawn)	90.0	104.2	95.6	101.1	90.3
O=C(N/N=C/C=C/c1ccccc1)c1n[nH]c2c1CCC2	28.5	x	x	25.0	x
CCOC(=O)N1CCN(C(=O)c2cc(-c3ccc(OCC)cc3)nc3ccccc23)CC1	15.0	52.8	15.6*	17.8	47.9
CCC(C)(NC(=O)c1ccccc1)C(=O)O (stereo not drawn)	101.9	x	x	95.8	x
CCOc1ccc(S(=O)(=O)N(CC(=O)Nc2cc(C)on2)Cc2ccccc2Cl)cc1	49.4	90.4	82.2	56.3	90.2
CCOC(=O)c1sc(NC(=O)CSc2n[nH]c(-c3ccncc3)n2)c(C#N)c1C	106.7	98.0	18.6*	98.3	47.5
Cc1ccccc1-c1nsc(SCC(=O)NCc2ccc3c(c2)OCO3)n1	95.5	x	x	96.1	x
COc1ccc(OC)c(S(=O)(=O)N2CCN(C)CC2)c1	104.0	102.3	42.7	86.7	101.9
FC(F)(F)c1cccc(Sc2nc(-c3ccccc3)nnc2C(F)(F)F)c1	10.7	x	x	5.3*	x
Cc1[nH]n2c(=O)c3c(nc2c1-c1ccccc1)CCC3	82.8	96.3	24.9*	97.0	79.9
COCCCNC(=O)c1cc2c(-c3ccc(Cl)cc3)nn(C)c2s1	94.4	74.3	74.3	87.5	55.8
SMILES	PTEN del growth	Fibroblast inh	H69AR growth 86K	bCat KO growth	HUVEC inhibit
CN(C(=O)c1ccncc1)c1nnc(-c2ccncc2)s1	101.8	x	x	98.2	x
CCc1ccc2oc(=O)cc(CN3CCN(c4ccc(F)cc4)CC3)c2c1	76.5	26.2*	36.9*	77.6	39.7
Cc1cc(C)c2c(=O)[nH]c(SCC(=O)c3ccc(C(C)C)cc3)nc2n1	94.8	96.2	87.9	103.1	82.9
CCCCCCCCC(=O)N/N=C/c1ccccn1	55.9	x	x	40.1	x
CCc1nnc2n1N=C(c1ccc(-c3cc(Cl)ccc3Cl)o1)CS2	1.7*	91.6	8.5*	1.4*	104.4
O=C(Oc1c(Cl)cc(Cl)c2cccnc12)N1CCCCC1	76.2	93.5	96.8	67.6	83.7
O=C(Nc1cccc2[nH]ncc12)c1ccc(F)cc1	78.2	x	x	91.0	x
CCOC(=O)c1c(CSc2ccccc2)oc2ccc(O)cc12	93.8	x	x	85.2	x
O=C(NC(=S)Nc1cc(-c2nc3ccccc3[nH]2)ccc1Cl)c1ccc2c(c1)OCO2	1.5*	x	x	1.6*	x
O=C(Nc1cccc(NC(=O)c2ccc(-c3cccc(Br)c3)o2)c1)c1ccco1	38.8	103.6	25.3*	50.5	60.7
O=C(/C=C/c1ccc(Br)cc1)NC1CCCCCC1	99.0	x	x	99.8	x
O=C(c1ccco1)N1CCN(c2ncnc3scc(-c4ccc(F)cc4)c23)CC1	75.5	69.4	23.8*	84.3	87.3
FC(F)(F)c1nnc(-c2ccccc2)nc1Sc1ccccc1	1.3*	x	x	1.6*	x
CC(C)(C)C(C(Oc1ccc(Cl)cc1)n1cncn1)n1nnnc1C(c1cccc(Cl)c1)N1CCCCC1 (stereo not drawn)	14.8	96.5	12.2*	5.7*	54.6
CCc1ccc(CCC(=O)Nc2nccs2)o1	96.9	112.8	106.9	99.6	94.6
O=C1N=C(N2CCOCC2)S/C1=C1\C(=O)N(Cc2ccccc2)c2ccccc21	69.7	76.7	28.9*	80.3	55.4
C=CCn1c(=N)c(C(=O)OC)cc2c(=O)n3cccc(C)c3nc21	x	102.4	70.3	x	94.4
COCCN=c1scc(-c2cc(OC)ccc2OC)n1/N=C/c1c[nH]c2ccccc12	41.0	x	x	55.7	x
COc1ccc(Cn2c(SCc3ccccc3C)nc3cc(OC)c(OC)cc3c2=N)cc1	1.1*	x	x	1.6*	x
O=C(Nc1ccccc1C(=O)Nc1ccc2c(c1)OCO2)c1ccco1	92.3	90.0	34.4*	95.9	77.0
Cc1ccc(S(=O)(=O)Cc2ccc(C(=O)N3CCCC3)o2)cc1	103.1	98.1	89.9	93.6	96.5
CN(C)S(=O)(=O)c1cccc(NC(=O)COC(=O)c2cccc(S(=O)(=O)N3CCc4ccccc4C3)c2)c1	0.2*	x	x	0.7*	x
c1ccc(-c2ccc(-c3nc(-c4ccccn4)no3)cc2)cc1	56.0	42.4*	34.1*	55.1	43.5
Oc1c(C(Nc2ccccn2)c2ccccn2)ccc2cccnc12 (stereo not drawn)	2.5*	5.0*	6.4*	3.0*	55.4
O=C1N/C(=N/NC(=O)c2cccc3ccccc23)S/C1=C\c1ccccc1OCc1ccccc1	51.3	x	x	37.2	x
Cc1ccc(-c2cc(C(=O)N3CCOCC3)c3ccccc3n2)cc1	83.9	92.8	81.5	98.7	97.5
COc1ccc(-c2c(C)nn3c(N4CCN(Cc5ccccc5)CC4)cc(C)nc23)cc1OC	7.2	82.2	16.6*	10.8	65.8
COc1ccccc1NC(=S)N1CCC(c2nc3cc(C)c(C)cc3[nH]2)CC1	80.8	x	x	86.2	x
COc1ccc(CCC(N)=O)cc1OC	90.8	109.8	90.2	107.7	101.4
